According to ChEMBL document CHEMBL3351932, “Discovery of BI 207524, an indole diamide NS5B thumb pocket 1 inhibitor with improved potency for the potential treatment of chronic hepatitis C virus infection” (J Med Chem, 2014):

What was measured:
[1] = Inhibition of Hepatitis C virus genotype 1b Con1 NS5B RNA dependent RNA polymerase activity using Bright-Glo luciferase substrate by cell-based 1b luciferase reporter assay; set-up: species or system Hepatitis C virus (isolate Con1)
Procedure, shortened: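 Cell-based genotype 1b luciferase reporter replicon assay; EC50 determined in duplicate, values averaged over at least two determinations.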

[2] = Half life in human liver microsomes; assay type: ADME
[3] = Plasma concentration in rat at 4 mg/kg, po cassette dosing after 1 hr; assay type: ADME, organism-based; set-up: dose 4 mg/kg, route oral
Procedure, shortened: (§1)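 Cassette screen: mixture of 4 compounds, each at 4 mg/kg, dosed orally to 2 rats; plasma sampled at 1 h and 2 h, solid-phase extracted and quantified by HPLC-UV or LC/MS against calibration standards in blank plasma (LOQ 7 ng/mL).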

[4] = Permeability across apical to basolateral side in human Caco2 cells; assay type: ADME, cell-based; conditions: Caco-2, read-out: permeability
[5] = Inhibition of HCV full-length NS5B polymerase; set-up: species or system Hepacivirus hominis
Procedure, shortened: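 Polymerase inhibition with full-length NS5B enzyme in a biochemical assay; IC50 averaged from duplicate measurements, at least two determinations.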

[6] = Plasma concentration in rat at 4 mg/kg, po cassette dosing after 2 hrs; assay type: ADME, organism-based; set-up: dose 4 mg/kg, route oral; procedure, shortened: as §1
[7] = Cmax in rat at 10 mg/kg, po; assay type: ADME, organism-based; set-up: dose 10 mg/kg, route oral; conditions: in vivo
Procedure, shortened: (§2)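 Single-compound oral PK after overnight fast; 10 mg/kg given as suspension in 0.5% methylcellulose and 0.3% Tween-80, with or without 1% NMP as added solubilizer; N=3 per dose and route. Plasma kept on ice, centrifuged at 4°C, stored near -20°C, extracted by solid phase, quantified by HPLC-UV or LC/MS against blank-plasma standards (LOQ 7 ng/mL); non-compartmental analysis.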

[8] = AUC in rat at 10 mg/kg, po; assay type: ADME, organism-based; set-up: dose 10 mg/kg, route oral; conditions: plasma; procedure, shortened: as §2
[9] = Oral bioavailability in rat at 10 mg/kg; assay type: ADME, organism-based; conditions: in vivo; procedure, shortened: as §2
[10] = Clearance in rat at 2 mg/kg, iv; assay type: ADME, organism-based; set-up: dose 2 mg/kg, route intravenous; conditions: in vivo
Procedure, shortened: (§3)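 Fasted animals dosed IV by bolus at 2 mg/kg in 70% PEG-400:30% water; N=3 per dose and route. Plasma separated at 4°C, stored near -20°C, solid-phase extracted, assayed by HPLC-UV or LC/MS with blank-plasma calibration (r2 > 0.99, LOQ 7 ng/mL); parameters from non-compartmental analysis.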

[11] = Mean residence time in rat at 10 mg/kg, po; assay type: ADME, organism-based; set-up: dose 10 mg/kg, route oral; conditions: in vivo; procedure, shortened: as §2
[12] = Volume of distribution at steady state in rat at 2 mg/kg, iv; assay type: ADME, organism-based; set-up: dose 2 mg/kg, route intravenous; conditions: in vivo, read-out: Vdss; procedure, shortened: as §3
[13] = Half life in rat at 2 mg/kg, iv; assay type: ADME, organism-based; set-up: dose 2 mg/kg, route intravenous; conditions: in vivo; procedure, shortened: as §3
[14] = Half life in rat liver microsomes; assay type: ADME

| SMILES | EC50 [1] [nM] | half-life [2] [h] | concentration at 1 h [3] [nM] | Papp A→B [4] [×10⁻⁶ cm/s] | IC50 [5] [nM] | concentration at 2 h [6] [nM] | further results |
| --- | --- | --- | --- | --- | --- | --- | --- |
| Cn1c(-c2ccccn2)c(C2CCCC2)c2ccc(C(=O)NC3(C(=O)Nc4ccc(/C=C/C(=O)O)cc4O)CCC3)cc21 | 250 | – | – | – | 440 | – | – |
| Cn1c(-c2ccccn2)c(C2CCCC2)c2ccc(C(=O)NC3(C(=O)Nc4ccc(/C=C/C(=O)O)cc4Cl)CCC3)cc21 | – | – | – | – | 300 | – | – |
| Cn1c(-c2ccccn2)c(C2CCCC2)c2ccc(C(=O)NC3(C(=O)Nc4ccc(/C=C/C(=O)O)c(OC5CCC5)c4)CCC3)cc21 | 65 | 0.833 | – | – | 280 | – | – |
| Cn1c(-c2ccccn2)c(C2CCCC2)c2ccc(C(=O)NC3(C(=O)Nc4ccc(/C=C/C(=O)O)cc4F)CCC3)cc21 | 560 | – | – | – | 230 | – | – |
| CCOc1cc(NC(=O)C2(NC(=O)c3ccc4c(C5CCCC5)c(-c5ccccc5)n(C)c4c3)CCC2)ccc1/C=C/C(=O)O | 21 | – | – | – | 410 | – | – |
| CCOc1cc(NC(=O)C2(NC(=O)c3ccc4c(C5CCCC5)c(-c5ncc(Cl)cn5)n(C)c4c3)CC2)ccc1/C=C/C(=O)O | 34 | 3.25 | – | – | 380 | – | – |
| CCOc1cc(NC(=O)C2(NC(=O)c3ccc4c(C5CCCC5)c(-c5cccc(N)n5)n(C)c4c3)CCC2)ccc1/C=C/C(=O)O | 10 | 1.3 | 100 | 9.4 | 330 | 100 | – |
| Cn1c(-c2ccccn2)c(C2CCCC2)c2ccc(C(=O)NC3(C(=O)Nc4ccc(/C=C/C(=O)O)c(OCC5CC5)c4)CCC3)cc21 | 46 | 3.85 | – | – | 250 | – | – |
| CCOc1cc(NC(=O)C2(NC(=O)c3ccc4c(C5CCCC5)c(-c5ccc(Cl)cn5)n(C)c4c3)CCC2)ccc1/C=C/C(=O)O | 26 | 1.35 | 500 | 18 | 330 | 300 | half-life [14]: 1.73 h |
| Cn1c(-c2ccccn2)c(C2CCCC2)c2ccc(C(=O)NC3(C(=O)Nc4ccc(/C=C/C(=O)O)cc4C(F)(F)F)CCC3)cc21 | > 2500 | – | – | – | 2250 | – | – |
| CC(C)COc1cc(NC(=O)C2(NC(=O)c3ccc4c(C5CCCC5)c(-c5ccccn5)n(C)c4c3)CCC2)ccc1/C=C/C(=O)O | 55 | > 5 | – | – | 420 | – | – |
| CCOc1cc(NC(=O)C2(NC(=O)c3ccc4c(C5CCCC5)c(-c5ncc(Br)cn5)n(C)c4c3)CCC2)ccc1/C=C/C(=O)O | 19 | 2.57 | 1800 | 13 | 460 | 2100 | half-life [14]: 1.73 h |
| Cc1cc(/C=C/C(=O)O)ccc1NC(=O)C1(NC(=O)c2ccc3c(C4CCCC4)c(-c4ccccn4)n(C)c3c2)CCC1 | 1030 | – | – | – | 370 | – | – |
| Cn1c(-c2ccccn2)c(C2CCCC2)c2ccc(C(=O)NC3(C(=O)Nc4c(F)cc(/C=C/C(=O)O)cc4F)CCC3)cc21 | > 2800 | – | – | – | 1320 | – | – |
| COc1cc(NC(=O)C2(NC(=O)c3ccc4c(C5CCCC5)c(-c5ccccn5)n(C)c4c3)CCC2)cc(OC)c1/C=C/C(=O)O | 8 | – | 400 | 17.6 | 340 | – | half-life [14]: 0.7 h |

The next molecules have a lower IC50 [5] than those just listed; values first:

| EC50 [1] [nM] | half-life [2] [h] | concentration at 1 h [3] [nM] | Papp A→B [4] [×10⁻⁶ cm/s] | IC50 [5] [nM] | concentration at 2 h [6] [nM] | SMILES | further results |
| --- | --- | --- | --- | --- | --- | --- | --- |
| 10 | 2.15 | 200 | 12 | 200 | – | COCCOc1cc(NC(=O)C(C)(C)NC(=O)c2ccc3c(C4CCCC4)c(-c4ncc(Cl)cn4)n(C)c3c2)ccc1/C=C/C(=O)O | – |
| 36 | 1.9 | 1300 | 19 | 110 | 800 | CC(C)Oc1cc(NC(=O)C2(NC(=O)c3ccc4c(C5CCCC5)c(-c5ccccn5)n(C)c4c3)CCC2)ccc1/C=C/C(=O)O | – |
| 230 | – | – | – | 180 | – | Cn1c(-c2ccccn2)c(C2CCCC2)c2ccc(C(=O)NC3(C(=O)Nc4ccc(/C=C/C(=O)O)c(C(F)(F)F)c4)CCC3)cc21 | – |
| 13 | > 5 | 1700 | 17 | 200 | 1100 | COCCOc1cc(NC(=O)C2(NC(=O)c3ccc4c(C5CCCC5)c(-c5ncc(Cl)cn5)n(C)c4c3)CCC2)ccc1/C=C/C(=O)O | Cmax [7]: 4100 nM; AUC [8]: 10.6 µM·h; bioavailability [9]: 16%; clearance [10]: 3.7 mL/min/kg; MRT [11]: 4.1 h; Vd [12]: 0.29 L/kg; half-life [13]: 2.1 h |
| 32 | 1.37 | 1100 | – | 47 | 500 | COc1cc(NC(=O)C2(NC(=O)c3ccc4c(C5CCCC5)c(-c5ccccn5)n(C)c4c3)CCC2)ccc1/C=C/C(=O)O | – |
| 16 | 1.2 | 1300 | 17 | 110 | 800 | CCOc1cc(NC(=O)C2(NC(=O)c3ccc4c(C5CCCC5)c(-c5ccc(F)cn5)n(C)c4c3)CCC2)ccc1/C=C/C(=O)O | Cmax [7]: 2200 nM; AUC [8]: 6.1 µM·h; bioavailability [9]: 17%; clearance [10]: 6.2 mL/min/kg; MRT [11]: 3 h; Vd [12]: 0.42 L/kg; half-life [13]: 1.5 h |
| 79 | – | – | – | 69 | – | Cc1cc(NC(=O)C2(NC(=O)c3ccc4c(C5CCCC5)c(-c5ccccn5)n(C)c4c3)CCC2)ccc1/C=C/C(=O)O | – |
| 12 | 0.6 | – | – | 150 | – | CCOc1cc(NC(=O)C2(NC(=O)c3ccc4c(C5CCCC5)c(-c5nccs5)n(C)c4c3)CCC2)ccc1/C=C/C(=O)O | – |
| 12 | 0.733 | 400 | – | 190 | 100 | CCOc1cc(NC(=O)C2(NC(=O)c3ccc4c(C5CCCC5)c(-c5cnn(C)c5)n(C)c4c3)CCC2)ccc1/C=C/C(=O)O | – |
| 8 | – | 500 | 24 | 27 | 100 | CCOc1cc(NC(=O)C(C)(C)NC(=O)c2ccc3c(C4CCCC4)c(-c4ncc(Cl)cn4)n(C)c3c2)ccc1/C=C/C(=O)O | – |
| 24 | 1.07 | 900 | 19 | 48 | 400 | CCOc1cc(NC(=O)C2(NC(=O)c3ccc4c(C5CCCC5)c(-c5ccccn5)n(C)c4c3)CCC2)ccc1/C=C/C(=O)O | – |
| 130 | – | – | – | 61 | – | Cn1c(-c2ccccn2)c(C2CCCC2)c2ccc(C(=O)NC3(C(=O)Nc4ccc(/C=C/C(=O)O)c(F)c4)CCC3)cc21 | – |
| 110 | – | – | – | 100 | – | Cn1c(-c2ccccn2)c(C2CCCC2)c2ccc(C(=O)NC3(C(=O)Nc4ccc(/C=C/C(=O)O)c(Cl)c4)CCC3)cc21 | – |
| 36 | 2.07 | 400 | 19 | 130 | 200 | CCCOc1cc(NC(=O)C2(NC(=O)c3ccc4c(C5CCCC5)c(-c5ccccn5)n(C)c4c3)CCC2)ccc1/C=C/C(=O)O | – |
| 27 | 1.45 | – | – | 56 | – | COCCOc1cc(NC(=O)C2(NC(=O)c3ccc4c(C5CCCC5)c(-c5ccccn5)n(C)c4c3)CCC2)ccc1/C=C/C(=O)O | – |
| 21 | 0.767 | – | – | 48 | – | CCOc1cc(NC(=O)C2(NC(=O)c3ccc4c(C5CCCC5)c(-c5cnccn5)n(C)c4c3)CCC2)ccc1/C=C/C(=O)O | – |
| 170 | – | – | – | 44 | – | Cn1c(-c2ccccn2)c(C2CCCC2)c2ccc(C(=O)NC3(C(=O)Nc4ccc(/C=C/C(=O)O)c(O)c4)CCC3)cc21 | – |
